# Laboratory results: ChEMBL document CHEMBL3244020, “Trichloroacetamidines, a new class of positive inotropic agents” (J Med Chem, 1978)
# Activity calls are given as the source filed them. The calls are words filed in the database; no cut-off is given here.
# Assays:
# Felis catus [1] = organism: Felis catus; assay: Positive inotropic activity in cat heart papillary muscle assessed as increase in contractile force up to 10 ug/mL measured for 5 to 30 mins in presence of beta-adrenergic inhibitor sotalol; assay type: functional, tissue-based
# Outline: (§1)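 Cat right-ventricular papillary muscle in Krebs–Henseleit at 37 °C, electrically driven at 1/s. Force recorded 5–30 min after compound, in the presence of the β-blocker sotalol at 10 μg/mL. Scored as mg increase in contractile force.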
# [2] = (§2) Positive inotropic activity in cat heart papillary muscle assessed as increase in contractile force at 10 ug/mL measured for 5 to 30 mins; assay type: functional, Felis catus, Muscle tissue
# Outline: (§3)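 Right-ventricular cat papillary muscles in Krebs–Henseleit at 37 °C, field-stimulated at 1/s (4–10 ms, 6–10 V). Muscles equilibrated about 90 min, until force fell to 25–30% of original. Compound added and force recorded at 5, 10, 20 and 30 min, followed by ouabain 0.5 μg/mL. Positives were retested on three more preparations at ≥3 concentrations. Scored as mg increase in contractile force.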
# Felis catus [3] = organism: Felis catus; assay: Positive inotropic activity in cat heart papillary muscle assessed as increase in contractile force at 10 ug/mL measured for 5 to 30 mins in presence of beta-adrenergic inhibitor sotalol; assay type: functional, tissue-based; outline: as §1
# [4] = Positive inotropic activity in cat heart papillary muscle assessed as increase in contractile force at 0.156 ug/mL measured for 5 to 30 mins; assay type: functional, Felis catus, Muscle tissue
# Outline: (§4)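 Right-ventricular cat papillary muscles in Krebs–Henseleit solution at 37 °C, paced at 1/s (4–10 ms, 6–10 V square waves). Equilibrated about 90 min; compound added once force had fallen to 25–30% of original (1.5–2 h). Force recorded 5, 10, 20 and 30 min after addition, then ouabain 0.5 μg/mL added. Increase over 20% scored positive. Actives retested on three further preparations at ≥3 concentrations.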
# [5] = Positive inotropic activity in cat heart papillary muscle assessed as increase in contractile force at 2.5 ug/mL measured for 5 to 30 mins; assay type: functional, Felis catus, Muscle tissue; outline: as §3
# [6] = Positive inotropic activity in cat heart papillary muscle assessed as concentration required to increase contractile force by 500 mg measured for 5 to 30 mins; assay type: functional, Felis catus, Muscle tissue; outline: as §3
# Felis catus [7] = organism: Felis catus; assay: (§5) Positive inotropic activity in cat heart papillary muscle assessed as increase in contractile force at 0.63 ug/mL measured for 5 to 30 mins; assay type: functional; conditions: Muscle tissue
# Outline: (§6)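 Right-ventricular papillary muscles from cat hearts in a 100-mL bath of Krebs–Henseleit solution at 37 °C, driven electrically with square waves of 4–10 ms, 6–10 V, 1/s. Equilibrated about 90 min until force fell to 25–30% of initial. Compound added, contractile force read at 5, 10, 20 and 30 min, then ouabain 0.5 μg/mL as a responsiveness check. Positive inotropy means a rise above 20%.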
# [8] = as §5; assay type: functional, Felis catus, Muscle tissue; outline: as §6
# Felis catus [9] = organism: Felis catus; assay: Positive inotropic activity in heart papillary muscle isolated from reserpine-treated cat assessed as increase in contractile force at 10 ug/mL measured for 5 to 30 mins; assay type: functional, tissue-based; conditions: Muscle tissue
# Outline: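 Cats pretreated with reserpine 0.5 mg/kg ip before papillary muscle isolation. Right-ventricular muscles kept in Krebs–Henseleit at 37 °C, stimulated at 1/s, and force recorded at 5–30 min after compound addition.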
# [10] = (§7) Inhibition of calf heart Na+-K+ dependent ATPase after 10 to 20 mins; parameters: species or system Bos taurus; conditions: read-out: I50
# Outline: (§8)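 Partially purified membrane ATPase from calf heart or guinea pig renal cortex. Reaction started by final addition of enzyme. Incubated at 37 °C under air, with aliquots taken at 10 and 20 min. Liberated phosphate measured by the Lowry–Lopez method. I50 came from log inhibitor vs percent inhibition lines, at least three points. This was done only where acute inhibition was >50% at 1 × 10⁻³ M.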
# Cavia porcellus = organism: Cavia porcellus; assay: (§9) Inhibition of guinea pig kidney Na+-K+ dependent ATPase after 10 to 20 mins; outline: as §8
# [11] = Dissociation constant, pKa of the compound; assay type: physicochemical
# Outline: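 pKa determined in water or in 30% EtOH–70% H2O, depending on compound.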
# [12] = Inhibition of calf heart Na+-K+ dependent ATPase preincubated for 30 mins measured after 10 to 20 mins; parameters: species or system Bos taurus; conditions: read-out: I50
# Outline: (§10)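 Partially purified membrane ATPase from calf heart or guinea pig renal cortex. Inhibitor plus enzyme were preincubated 30 min at 10× final concentrations, then added to the otherwise complete assay system. Incubated at 37 °C under air, with aliquots taken at 10 and 20 min. Liberated phosphate measured by the Lowry–Lopez method. I50 came from log inhibitor vs percent inhibition lines, at least three points.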
# [13] = Positive inotropic activity in cat heart papillary muscle assessed as increase in contractile force at 0.5 ug/mL measured for 5 to 30 mins; assay type: functional, Felis catus, Muscle tissue; outline: as §4
# [14] = Positive inotropic activity in cat heart papillary muscle assessed as increase in contractile force at 2 ug/mL measured for 5 to 30 mins; assay type: functional, Felis catus, Muscle tissue; outline: as §4
# [15] = as §9; parameters: species or system Cavia porcellus; conditions: read-out: I50; outline: as §8
# [16] = Positive inotropic activity in cat heart papillary muscle assessed as increase in contractile force at 1 ug/mL measured for 5 to 30 mins; assay type: functional, Felis catus, Muscle tissue; outline: as §4
# Canis familiaris = assay: Positive inotropic activity in Beagle dog assessed as increase in left ventricular contractile force at 50 mg/kg, iv; assay type: functional, organism-based; parameters: dose 50 mg/kg; conditions: Canis lupus familiaris, Heart left ventricle
# [17] = Inhibition of guinea pig kidney Na+-K+ dependent ATPase preincubated for 30 mins measured after 10 to 20 mins; parameters: species or system Cavia porcellus; conditions: read-out: I50; outline: as §10
# [18] = Positive inotropic activity in cat heart papillary muscle assessed as increase in contractile force at 0.8 ug/mL measured for 5 mins (reference value: 1080 mg); assay type: functional, Felis catus, Muscle tissue
# Bos taurus = organism: Bos taurus; assay: as §7; outline: as §8
# Felis catus [19] = organism: Felis catus; assay: as §2; assay type: functional; conditions: Muscle tissue; outline: as §3
Structure (SMILES),Activity (Felis catus [1]),Activity [2] [mg],Activity [5] [mg],Activity [6] [µg/mL],further results
N=C(NCc1ccccc1)C(Cl)(Cl)Cl,Active,<200,–,–,–
ClC(Cl)(Cl)C1=NCCCN1,–,>600,201,2.77,Activity (Felis catus [3]): inactive; Activity [4]: <200 mg
N=C(NCC(O)COc1ccccc1)C(Cl)(Cl)Cl (stereo not given),Active,201,–,–,–
N=C(NCCO)C(Cl)(Cl)Cl,Active,>600,<200,5.5,Activity (Felis catus [7]): inactive
ClC(Cl)(Cl)C1=NCCN1,Active,>600,201,4.86,Activity [8]: <200 mg
C[C@H](NC(=N)C(Cl)(Cl)Cl)c1ccccc1.Cl,Active,<200,–,>10,–
COc1ccccc1CNC(=N)C(Cl)(Cl)Cl.Cl,Active,201,201,4.75,Activity (Felis catus [9]): Active; Activity [8]: <200 mg
COc1cccc(CNC(=N)C(Cl)(Cl)Cl)c1.Cl,Active,201,–,>10,–
CNC(=N)C(Cl)(Cl)Cl.Cl,–,>600,>600,0.98,Activity (Felis catus [3]): inactive; Activity [8]: 201 mg; IC50 [10]: 1000 µM; I50 (Cavia porcellus): inactive
COc1ccc(CNC(=N)C(Cl)(Cl)Br)cc1,–,–,–,–,pKa [11]: 6.15
CC(=O)OC(CNC(=N)C(Cl)(Cl)Cl)COc1ccccc1.Cl (stereo not given),Active,>600,201,4.96,Activity (Felis catus [9]): Active; Activity [8]: <200 mg; IC50 [10]: 170 µM; IC50 [12]: 70 µM
Cl.N=C(NCCCNC(=N)C(Cl)(Cl)Cl)C(Cl)(Cl)Cl,Active,<200,–,>10,–
N=C(NCCc1ccc(O)cc1)C(Cl)(Cl)Cl,Active,>600,–,–,–
C=CCNC(=N)C(Cl)(Cl)Cl.Cl,–,>600,201,2.78,Activity (Felis catus [9]): Active; Activity (Felis catus [3]): inactive; Activity (Felis catus [7]): inactive
C[C@@H]1O[C@@H](O[C@H]2C[C@@H](O)[C@]3(CO)[C@H]4[C@H](O)C[C@]5(C)[C@@H](C6=CC(=O)OC6)CC[C@]5(O)[C@@H]4CC[C@]3(O)C2)[C@H](O)[C@H](O)[C@H]1O [OUABAIN],–,–,–,–,Activity [13]: 201 mg; IC50 [10]: 0.5 µM; IC50 [12]: 0.2 µM; Activity [14]: >600 mg; IC50 [15]: 0.5 µM; Activity [16]: >600 mg; Activity (Canis familiaris): Active
Cl.N=C(NCC1CC1)C(Cl)(Cl)Cl,Active,201,201,3.21,Activity (Felis catus [9]): Active; Activity [8]: <200 mg
Cn1cc(CNC(=N)C(Cl)(Cl)Cl)c2ccccc21,Active,201,–,–,–
COC(CNC(=N)C(Cl)(Cl)Cl)COc1ccccc1 (stereo not given),Active,201,–,–,–
Cl.N=C(NCCCO)C(Cl)(Cl)Cl,Active,201,<200,>10,–
CCCNC(=N)C(Cl)(Cl)Cl.Cl,Active,>600,201,2.22,Activity [4]: < 200 mg
C=CCN/C(=N\C)C(Cl)(Cl)Cl.Cl,Active,>600,201,3.89,Activity (Felis catus [7]): inactive

Structure (SMILES),Activity (Felis catus [1]),Activity [2] [mg],Activity [5] [mg],Activity [6] [µg/mL],further results
N=C(NCCc1c[nH]c2ccccc12)C(Cl)(Cl)Cl,Active,>600,201,2.33,IC50 [10]: 33 µM; Activity [4]: 201 mg; IC50 [15]: 150 µM; IC50 [17]: 4 µM
Cc1ccc(CNC(=N)C(Cl)(Cl)Cl)cc1.Cl,Active,>600,<200,8.43,Activity [8]: <200 mg
CC(CCc1ccc(O)cc1)NCCc1ccc(O)c(O)c1 (stereo not given) [DOBUTAMINE],–,–,–,–,Activity [18]: 1640 mg
N=C(NCc1ccccc1CO)C(Cl)(Cl)Cl,Active,201,–,–,I50 (Bos taurus): inactive; I50 (Cavia porcellus): inactive
N=C(NCc1cn(C(=O)c2ccccc2)c2ccccc12)C(Cl)(Cl)Cl,Active,>600,201,6.2,Activity (Felis catus [9]): Active; Activity [8]: <200 mg
N=C(NCC(O)c1ccccc1)C(Cl)(Cl)Cl (stereo not given),Active,>600,–,–,–
COc1ccc(CNC(=N)C(Cl)(Cl)Cl)cc1.Cl,Active,>600,201,4.99,Activity (Felis catus [9]): Active; Activity [8]: <200 mg; IC50 [10]: 20 µM; IC50 [12]: 5 µM; IC50 [15]: 800 µM; IC50 [17]: 100 µM; pKa [11]: 6
N=C(NCCc1ccccc1)C(Cl)(Cl)Cl,–,–,–,–,Activity (Felis catus [19]): inactive
N=C(Nc1ccccc1)C(Cl)(Cl)Cl,–,–,–,–,Activity (Felis catus [19]): inactive
COc1ccc(CNC(=N)C(F)(Cl)Cl)cc1,–,–,–,–,IC50 [10]: 20 µM; IC50 [12]: 2 µM; IC50 [15]: 15 µM; IC50 [17]: 2 µM; pKa [11]: 6.18
CN(C)C(=N)C(Cl)(Cl)Cl.Cl,Active,>600,–,–,–
C[C@@H](NC(=N)C(Cl)(Cl)Cl)c1ccccc1,–,–,–,–,Activity (Felis catus [19]): inactive
C=CCN(CC=C)C(=N)C(Cl)(Cl)Cl,–,–,–,–,Activity (Felis catus [19]): inactive
O=C(NCCO)C(Cl)(Cl)Cl,Active,–,–,–,Activity (Felis catus [19]): inactive
Cl.N=C(N)C(Cl)(Cl)Cl,Active,>600,201,2.68,Activity (Felis catus [9]): Active; Activity [8]: <200 mg
CC(=O)Nc1ccc(OCC(O)CNC(=N)C(Cl)(Cl)Cl)cc1 (stereo not given),Active,201,–,–,–
C=CCN(C)C(=N)C(Cl)(Cl)Cl.O=C(O)/C=C\C(=O)O,Active,>600,201,5.47,Activity [8]: <200 mg
C/N=C(\N(C)C)C(Cl)(Cl)Cl,–,–,–,–,Activity (Felis catus [3]): inactive
C/N=C(\NCC1CC1)C(Cl)(Cl)Cl.Cl,Active,>600,–,–,–
Cl.N=C(NCCc1ccc(O)c(O)c1)C(Cl)(Cl)Cl,–,201,<200,>10,Activity (Felis catus [3]): inactive; Activity (Felis catus [7]): inactive
